We go through 17 compounds from ChEMBL document CHEMBL1125425, “Synthesis and muscarinic activities of quinuclidin-3-yltriazole and -tetrazole derivatives” (J Med Chem, 1992).

The target of assay [1] is Muscarinic acetylcholine receptor. Put plainly: In vitro inhibition of [3H]OXO-M binding to Muscarinic receptor from rat cortical homogenates.
Assay [2] shares this target. The assay is described as follows: In vitro inhibition of [3H]QNB binding to Muscarinic receptor from rat cortical homogenates.
Assay [3] has the same target. Put plainly: Compound was tested in vitro for its binding affinity to muscarinic acetylcholine receptor from rat cortical homogenates using [3H]QNB as radioligand.
Assay [4] concerns the target Muscarinic acetylcholine receptor (Rattus norvegicus) (UniProt P08482+P08483+P08485+P08911+P10980). Put plainly: Ratio of IC50(QNB) to IC50(OXO-M) was determined. It counts as protein assay.
In assay [5] the target is Muscarinic acetylcholine receptor. The assay is described as follows: Compound was tested in vitro for its binding affinity to muscarinic acetylcholine receptor from rat cortical homogenates using [3H]OXO-M as radioligand. The essentials:
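Hooded Lister rat cerebral cortex washed membranes in 50 mM Tris pH 7.7 plus 2 mM MgCl2; 2 nM [3H]oxotremorine-M; nonspecific binding with 10 μM oxotremorine; 37 °C for 30 min; filtration on filters presoaked in 0.05% polyethylenimine, scintillation counting. IC50 is the geometric mean of at least two separate experiments, seven concentrations each.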

As to `c1nncn1C1CN2CCC1CC2` (centres undefined), the IC50 came to 40 µM in assay [1] and 165 µM in assay [2].
On to `Cn1cnc(C2CN3CCC2CC3)n1` (centres undefined), for which the 50% inhibitory concentration (IC50) in assay [1] came out at 3.4 µM; in assay [2] it was 30 µM.
Taken in the same sequence, the figures for `Cc1cn(C2CN3CCC2CC3)nn1` (centres undefined) were 5 µM and 20 µM.
Regarding `Cn1nnnc1C1CN2CCC1CC2` (centres undefined), the concentration for half-maximal inhibition (IC50) in assay [1] stood at 6.5 µM; in assay [2] it was 60 µM.
As to `C[N+](C)(C)CC#CCN1CCCC1=O.[I-]` [OXOTREMORINE METHIODIDE], the concentration for half-maximal inhibition (IC50) in assay [3] stood at 23 µM; in assay [5], 0.013 µM. In assay [4], the Ratio came out at 1820.
`Cn1cc(C2CN3CCC2CC3)nn1` (centres undefined): the half-inhibitory concentration (IC50) came out at 4.6 µM in assay [1] and 53 µM in assay [2].
Turning to `c1nnn(C2CN3CCC2CC3)n1` (centres undefined), the half-maximal inhibitory concentration (IC50) came out at 0.24 µM in assay [1] and 16 µM in assay [2].
For `Cn1nncc1C1CN2CCC1CC2` (centres undefined), the IC50 in assay [1] worked out at 0.93 µM; in assay [2], 29 µM.
On to `Cc1cnnn1C1CN2CCC1CC2` (centres undefined), for which the values for the IC50 in assay [3] and in assay [5] were 33 µM and 6.7 µM, respectively. Also, in assay [4], the Ratio worked out at 4.9.
For `Cn1nnc(C2CN3CCC2CC3)n1` (centres undefined), the IC50 in assay [1] was 0.14 µM; in assay [2] it was 5.1 µM.
`c1nnnn1C1CN2CCC1CC2` (centres undefined): the IC50 in assay [3] came to 115 µM; in assay [5] it was 2.3 µM. Also, the Ratio in assay [4] is 49.
`Cc1cnn(C2CN3CCC2CC3)n1` (centres undefined): the concentration for half-maximal inhibition (IC50) in assay [1] stood at 0.17 µM; in assay [2] it was 1.6 µM.
As for `Cc1nnn(C2CN3CCC2CC3)n1` (centres undefined), the concentration for half-maximal inhibition (IC50) worked out at 2.8 µM in assay [3] and 0.03 µM in assay [5]. Further, the Ratio in assay [4] was 92.
With `Cn1ncc(C2CN3CCC2CC3)n1` (centres undefined), the values for the 50% inhibitory concentration (IC50) in assay [1] and in assay [2] were 0.048 µM and 4.5 µM, respectively.
For `c1ncn(C2CN3CCC2CC3)n1` (centres undefined), the results for the IC50 in assay [3] and in assay [5] were 28 µM and 0.43 µM, respectively. Besides, the Ratio in assay [4] was 65.
Consider `O=C1CCCN1CC#CCN1CCCC1` [OXOTREMORINE], for which the values for the IC50 in assay [1] and in assay [2] were 0.017 µM and 3.3 µM, respectively.
Taken in the same sequence, the figures for `Cc1ncn(C2CN3CCC2CC3)n1` (centres undefined) were 0.075 µM and 4.5 µM.
